For two compounds, GI50, Activity and inhibition results are on record in ChEMBL document CHEMBL1155482, “Synthesis, anticancer activity and apoptosis inducing ability of anthranilamide-PBD conjugates” (2010).

Test [1] has as its system A549. Nature of the test: Cytotoxicity against human A549 cells after 48 hrs by SRB assay. The class given is functional. The conditions noted are these: A549, 48 h. Put shortly: (§1)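 Sulforhodamine B assay estimating cell density from cellular protein content, run on human cancer lines of lung, breast, oral, colon, cervix, ovary and prostate origin, with GI50 values derived.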

Test [2] relates to HOP-62. Nature of the test: Cytotoxicity against human HOP62 cells after 48 hrs by SRB assay. The class given is functional. The conditions noted are these: HOP-62, 48 h. The gist of the method: as §1
(In general: Sulforhodamine B stains cellular protein and so reports cell mass.)

Test [3] concerns ZR-75-1. The test is described as follows: Cytotoxicity against human ZR-75-1 cells after 48 hrs by SRB assay. The class given is functional. The conditions noted are these: ZR-75-1, 48 h. The gist of the method:
as §1

Test [4] concerns MCF7. Nature of the test: Cytotoxicity against human MCF7 cells after 48 hrs by SRB assay. The class given is functional. The following applies: MCF7, 48 h. Put shortly:
as §1

Test [5] can be described thus: Cytotoxicity against human DWD cells after 48 hrs by SRB assay. The class given is functional. The gist of the method:
as §1

The subject of test [6] is KB. Nature of the test: Cytotoxicity against human KB cells after 48 hrs by SRB assay. The class given is functional. The gist of the method: as §1
A short description of test [7]: Cytotoxicity against human Gurav cells after 48 hrs by SRB assay. The class given is functional. Put shortly:
as §1

Test [8] deals with PC-3. The test is described as follows: Cytotoxicity against human PC3 cells after 48 hrs by SRB assay. The following applies: PC-3, 48 h. It is filed as functional. The gist of the method: as §1
In test [9] the test system is A2780. The test is described as follows: Cytotoxicity against human A2780 cells after 48 hrs by SRB assay. It is filed as functional. The following applies: A2780, 48 h. The gist of the method: as §1
The test system of test [10] is COLO 205. The test is described as follows: Cytotoxicity against human COLO205 cells after 48 hrs by SRB assay. It is filed as functional. The following applies: COLO 205, 48 h. Put shortly:
as §1

The subject of test [11] is SiHa. The test is described as follows: Cytotoxicity against human SiHa cells after 48 hrs by SRB assay. It is filed as functional. The gist of the method:
as §1

For test [12], the system named is A-375. The test is described as follows: Cell cycle arrest in human A375 cells assessed as accumulation at S phase at 1 uM by FACS analysis. The class given is functional. The gist of the method:
(§2)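 A375 cells were exposed to compound for 24 h, and cell cycle distribution was measured by FACS. The sub-G1 peak (labelled G0) was scored as the apoptotic cell percentage and compared with untreated control cells.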
On the technique in general: In flow cytometry, cells or beads pass a laser one at a time.

Test [13] concerns A-375. Nature of the test: Cell cycle arrest in human A375 cells assessed as accumulation at G0/G1 phase at 1 uM by FACS analysis. It is filed as functional. The gist of the method:
as §2

The test system of test [14] is A-375. The test is described as follows: Cell cycle arrest in human A375 cells assessed as accumulation at G2/M phase at 1 uM by FACS analysis. The class given is functional. Put shortly:
as §2

In test [15] the test system is A-375. Nature of the test: Induction of apoptosis in human A375 cells assessed as p53 protein expression at 1 uM after 24 hrs by Western blotting. It is filed as functional, cell-based. Put shortly: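 A375 cells were treated for 24 h, and lysates were probed for p53 by western blot with a p53-specific antibody. Untreated cells served as control and β-actin as loading control.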
Background: In western blotting, separated proteins are transferred to a membrane and probed.

For test [16], the system named is A-375. Nature of the test: Induction of apoptosis in human A375 cells assessed as caspase 3 activation at 1 uM after 24 hrs by fluorimetry. The class given is functional, cell-based. The gist of the method: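 Caspase-3 activity in treated A375 cells was measured by fluorimetry relative to untreated cells.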
For test [17], the target named is T1, Type II restriction enzyme BamHI (Bacillus amyloliquefaciens) (UniProt P23940).
T1 sequence (whole entry): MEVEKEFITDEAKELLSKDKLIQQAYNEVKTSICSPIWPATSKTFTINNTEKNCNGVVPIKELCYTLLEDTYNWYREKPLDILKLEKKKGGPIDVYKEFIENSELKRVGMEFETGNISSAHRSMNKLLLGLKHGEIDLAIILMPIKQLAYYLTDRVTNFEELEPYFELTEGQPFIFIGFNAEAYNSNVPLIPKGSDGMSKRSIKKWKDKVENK
Nature of the test: Inhibition of Bacillus amyloliquifaction Bam H1-mediated restriction digestion of pBR322 at 4 uM by RED 100 assay. Put shortly:
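Restriction enzyme digestion (RED 100) of vector DNA by BamHI after exposure to compound at 2, 4, 8, 16 and 32 micromolar, with controls of vector cut without compound and uncut vector DNA.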

The test system of test [18] is A-375. Nature of the test: Induction of apoptosis in human A375 cells assessed as cells in dub G1 phase at 1 uM after 24 hrs by FACS analysis. The class given is functional. Put shortly:
as §2

Test [19] relates to A-375. Nature of the test: Antitumor activity against human A375 cells assessed as cell viability at 1 uM after 24 hrs by MTT assay. The class given is functional, cell-based.

Activity calls are given as the source filed them. No cut-off for these calls is given here.

In the case of `COc1cc2c(cc1OCCCCCN1CCN(C(=O)c3ccccc3NCc3ccc4ccccc4c3)CC1)N=C[C@@H]1CCCN1C2=O`, the GI50 in [1] came out at 170 nM; in [2] it was 1800 nM; in test [3] it was 150 nM; in [4], 130 nM; in test [5], 130 nM; in [6] it was 130 nM. In addition, the GI50 in test [7] worked out at 140 nM; in [8] it was 140 nM; in [9], 140 nM; in [10] it was 150 nM; in test [11], 150 nM. Further, the Activity was 7.09% in [12], 91.94% in test [13], 1.97% in [14] and 7.333% in test [18]. Besides, the outcome in test [15], in test [16] and in test [19] was Active. Moreover, the inhibition entry in test [17] was “Active”.
As to `COc1cc2c(cc1OCCCCCN1CCN(C(=O)c3ccccc3NCc3coc4ccccc4c3=O)CC1)N=C[C@@H]1CCCN1C2=O`, the GI50 worked out at 160 nM in [1]; 1800 nM in [2]; 160 nM in test [3]; 140 nM in test [4]; 160 nM in test [5]; 150 nM in test [6]. The GI50 stood at 170 nM in test [7]; 140 nM in test [8]; 180 nM in [9]; 2400 nM in test [10]; 130 nM in test [11]. Further, the Activity is recorded as 13.34% in test [12], 81.9% in [13], 6.68% in [14] and 3.483% in test [18]. Besides, the outcome in test [16] and in test [19] was Active.

Broadly, the GI50 is the concentration at which growth is held to half of that of the control. A lower GI50 goes with more potent growth inhibition.
